Test results taken from PubChem BioAssay.
A number with no mark means an inactive call. Inconclusive results are not listed. The source made the active and inactive calls.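 How the source made its calls, unless noted: active means RAM network inhibition above 8.4% in each of two replicates, 3 SD over the compound average; inconclusive means above 8.4% inhibition in only one replicate; inactive means 8.4% inhibition or less in each replicate.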

Legend:
[1] = OD615 S. cerevisiae growth inhibition, permissive medium, pilot counter-assay, permissive growth control for S. cerevisiae lifespan shortening project (AID 705;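 active means growth inhibition above 25% in both replicates, a cutoff set 3 SD above the mean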); conditions: OD615, 24 h, at 10 µM, active compounds read high
How it was run: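 System: S. cerevisiae with engineered DeaD lifespan system / Measured by: absorbance (optical density) at 615 nm / Read-out: reduction in yeast growth (OD615) / Times: 4 h cell pre-growth, 24 h exposure at 30 °C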

[2] = Restrictive medium S. cerevisiae growth inhibition, OD615, pilot screen of yeast lifespan reduction project, restrictive growth control (AID 706;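 active means growth inhibition above a set limit, 3 SD over mean compound inhibition, in both replicates, cut at about 43% in these data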;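 further: modified DeaD lifespan yeast strain shifted to restrictive glucose medium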); conditions: OD615, 48 h, at 10 µM, active compounds read high
How it was run: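 System: Engineered S. cerevisiae DeaD strain | Buffer or medium: Glucose-based CSMM-D restrictive medium | Schedule: 4 h pre-incubation, 48 h exposure at 30 °C | Technique: Optical density at 615 nm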

[3] = viability gain of MRP-1-high H69AR cells under doxorubicin, pilot screen, MRP-1 activator project, CellTiter-Glo, duplicate (AID 807;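 active means viability increase at or above a cutoff of the median across tested compounds plus 3 SD, cut at about 8.5% in these data, passing the limit was not always enough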;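 further: compound pretreatment 18-22 h then 72 h combined with doxorubicin; 0% = doxorubicin alone and 100% = vehicle without doxorubicin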); conditions: H69AR viability with doxorubicin, CellTiter-Glo luminescence; at 10 µM; active compounds read high
[4] = growth suppression of beta-catenin knockout HCT116, pilot screen, human colon tumor cells (AID 823;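 active means cell viability at or below a set limit in both duplicate runs, the limit being the all-compound median minus 4 SD, cut at about 23% in these data, passing the limit was not always enough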;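 further: 0% = wells killed by 20 µM Hyamine and 100% = untreated DMSO cell wells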); conditions: CellTiter-Glo, 60 h, at 10 µM, active compounds read low
[5] = growth suppression of PTEN-deleted HCT116, pilot screen, cell-based, HCT116 clonal line, CellTiter-Glo (AID 824;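 active means viability at or below 27.92% in each of two runs, the all-compound median minus 4 SD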;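 further: 0% = 20 µM Hyamine control and 100% = vehicle cell control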); conditions: 60 h, at 10 µM, active compounds read low
[6] = inhibitors of the yeast RAM network, pilot screen, dse1pr::URA3 reporter, 5-FOA selection (AID 869;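 active means inhibition over a set limit, the all-compound mean plus 3 SD, in both replicate runs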;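 further: 0% = DMSO wells with no growth and 100% = 10 µM 1-NA-PP1 with full growth; RAM network block rescues cells from 5-FOA so hits raise OD615 growth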); conditions: S. cerevisiae dse1pr::URA3 5-FOA growth, OD615, 2 d; at 10 µM; active compounds read high; strain carries analog-sensitive mutant Cbk1 kinase
[7] = RAM signaling pathway blockade in yeast – S. cerevisiae, Pdr1DBD-CYC8 efflux-inhibited sensitized strain, primary screen (AID 1298);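 further: 0% = DMSO untreated cells without growth and 100% = 10 µM 1-NA-PP1 full growth; higher means more yeast growth rescued from 5-FOA killing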; conditions: S. cerevisiae cbk1-as DSE1-URA3 strain, 5-FOA growth OD615, 2 d; at 50 µM; active compounds read high

Row | SMILES | growth inhibition [1] [%] | growth inhibition [2] [%] | viability increase [3] [%] | viability [4] | viability [5] | inhibition [6] [%] | RAM network inhibition [7] [%]
1 | C=CCn1c(CCCNC(=O)CCC)nc2ccccc21 | 2 | 0.97 | -0.01 | 99.4% | 103% | -0.095 | 4.24
2 | O=C(Cn1cnc2c(nnn2-c2ccccc2)c1=O)NCCc1ccccc1 | -0.435 | -10.4 | -1.04 | 105% | 100% | 0.75 | 3.12
3 | O=C(c1ccccc1)C(Sc1ncn[nH]1)c1ccccc1 (configuration not stated) | -8.75 | 0.305 | 5.4 | 92.5% | 85.7% | 1.1 | 2.92
4 | CCOc1ccccc1C1C(C(N)=O)=C(C)Nc2nc(CCCO)nn21 (configuration not stated) | -13.8 | 2.83 | -1.39 | 100% | 102% | 2.46 | -1.1
5 | CC1CCN(C(=O)CSc2nnc(Cc3cccn3C)n2-c2ccc(F)cc2)CC1 | -5.51 | 10.6 | -0.49 | 88.7% | 92% | 1.79 | 2.35
6 | COc1ccc(-c2nn(CC(=O)N(C)C)c(=O)c3ccccc23)cc1 | -7.62 | -6.71 | -1.08 | 99.8% | 86.4% | 1.01 | 0.6
7 | COc1cccc(C2C(C(=O)c3ccco3)=C(O)C(=O)N2CCCN2CCOCC2)c1OC (configuration not stated) | -8.82 | -0.75 | -3.37 | 102% | 93.5% | 1.02 | 6.98
8 | O=c1cc(O)sc2ccccc12 | -4.72 | -8.78 | -2.09 | 96.4% | 94.4% | 0.79 | -0.87
9 | COC(=O)COC(=O)c1ccc(Oc2nc(OC)nc(N(C)C)n2)cc1 | -10.3 | -13.7 | 0.83 | 103% | 104% | 1.35 | 2.76
10 | COc1ccc2cc3c(N)nn(C(=O)Cc4ccccc4OC)c3nc2c1 | 10.1 | 17.7 | -8.54 | 2.78% (active) | 5.52% (active) | 0.65 | 2.84
11 | NS(=O)(=O)c1ccc(CCNC(=O)C2CCCN(S(=O)(=O)c3cccnc3)C2)cc1 (configuration not stated) | -8.75 | -8.71 | -0.63 | 108% | 97.7% | 1.63 | 5.27
12 | O=C(NC1CCCCC1)c1ccc(S(=O)(=O)N2CCOCC2)cc1 | -2.04 | -2.56 | 0.17 | 104% | 101% | 0.855 | -0.73
13 | COC(=O)c1ccc(C)c(NS(=O)(=O)c2ccc(OC)cc2)c1 | -0.83 | -23.9 | -5.33 | 16.6% (active) | 20.5% (active) | 2.15 | 9.79
14 | CCC(CC)C(=O)Nc1cc(C)c2c(=O)oc3ccccc3c2n1 | -17.2 | -12.2 | -5.01 | 62.5% | 64.2% | 2.33 | 9.87
15 | CCC(=O)Nc1nnc(-c2ccco2)o1 | -3.92 | -4.75 | -0.45 | 93.8% | 102% | 0.105 | 4.9
16 | COc1ccc(NC(=O)C2CCCN2S(=O)(=O)c2ccc(F)cc2)cc1 (configuration not stated) | -11.8 | -12.7 | -0.14 | 109% | 99.2% | 1.87 | -1.32
17 | COc1ccc(OC)c2[nH]c(=O)c(CCNC(=O)c3cc4ccccc4o3)cc12 | -6.5 | -3.6 | 2.38 | 87.8% | 94.7% | 0.6 | 7.96
18 | O=S(=O)(NC1CCCCC1)c1cccc(-c2nnc(-c3ccccc3)o2)c1 | -12.2 | -20.6 | 0.12 | 88.7% | 81.2% | 0.285 | 3.44

Row | SMILES | growth inhibition [1] [%] | growth inhibition [2] [%] | viability increase [3] [%] | viability [4] | viability [5] | inhibition [6] [%] | RAM network inhibition [7] [%]
19 | COc1cccc(-c2nnc3n2N=C(C(C)(C)C)CS3)c1 | -5.97 | -16.3 | -4.18 | 5.81% (active) | 5.52% (active) | 0.79 | 2.49
20 | O=C(Nc1ccccc1)N(CCc1ccncc1)C1CCCCC1 | -7 | -2.46 | -2.85 | 97.4% | 98.9% | 1.18 | -0.83
21 | CC(NC(=O)Cn1cc2c(n1)CCCCC2)c1ccccc1 (configuration not stated) | -0.875 | 2.88 | 3.53 | 101% | 100% | -0.32 | 0.87
22 | Fc1ccc(CSc2nnc(-c3cccnc3)n2Cc2ccco2)cc1 | 1.42 | 10.1 | -2.14 | 90.8% | 99.8% | 1.94 | 2.25
23 | Cc1cc(=O)oc(C)c1C(=O)N1CCc2c([nH]c3ccccc23)C1C(C)C (configuration not stated) | 3.99 | 3.98 | -5 | 94.9% | 89.4% | 1.1 | 4.47
24 | CCOC(=O)C1CCCN(C(=O)c2cn(CC)c3ccc(S(=O)(=O)N(C)C)cc3c2=O)C1 (configuration not stated) | -5.92 | -15.5 | -0.67 | 108% | 102% | 0.85 | 0.1
25 | CCCC(c1c(C)n(C)n(-c2ccccc2)c1=O)c1c(C)n(C)n(-c2ccccc2)c1=O | -9.58 | -13.4 | -1.18 | 90.2% | 103% | 1.16 | 4.48
26 | O=C(NCc1ccccc1)c1ccc(CN2CCOCC2)cc1 | 7.58 | 2.15 | -0.24 | 100% | 104% | 0.89 | 9.41
27 | CCN(CC)S(=O)(=O)c1ccc(C2CNC(=O)C2)cc1 (configuration not stated) | -6.66 | -3.95 | 1.75 | 106% | 102% | 1.48 | -0.31
28 | CC(C)Cc1cc(C(=O)Nc2cc(Cl)ccc2Cl)no1 | -14.2 | -0.125 | -2.35 | 104% | 98% | 3.71 | 1.67
29 | COC(=O)C(C(=O)OC)C(C(=O)OC)C(C(=O)OC)C(=O)OC | -6.07 | -6.78 | -1.54 | 97.2% | 92.6% | 0.42 | -1.61
30 | CS(=O)(=O)N1CCN(c2nc(-c3ccc(F)cc3)cs2)CC1 | -4.7 | 1.69 | -0.68 | 90.9% | 88.8% | 2.98 | 3.11
31 | CCC(C)NC(=O)C1CN(S(=O)(=O)c2ccccc2)CCN1S(=O)(=O)c1ccccc1 (configuration not stated) | 10.9 | -6.21 | -2.53 | 97.3% | 92.9% | 0.14 | 0.57
32 | Cc1ccc(C)n1-n1c(C)nc2scc(-c3cccs3)c2c1=O | -13.1 | 1.95 | -3.42 | 72.1% | 71.6% | 0.72 | 2.2
33 | Cc1cc(Nc2ccc(F)cc2)n2nc(C)nc2n1 | -2.01 | 4.12 | -0.76 | 100% | 97.2% | -0.875 | 0.55
34 | Cc1sc2ncnc(Sc3nnc4sc5ccccc5n34)c2c1C | 6.21 | -2.07 | -3.97 | 55.4% | 65.2% | 2.33 | 5.95
35 | CCOC(=O)c1c(CN2CCCCC2)n(C)c2ccc(OC)c(S(=O)(=O)c3ccccc3)c12 | -6.81 | -19.7 | -3.9 | 96.3% | 92.4% | 0.105 | 3.27
36 | Cc1cc(S(=O)(=O)N2CCN(Cc3ccccc3)CC2)c(C)s1 | -11.6 | 0.51 | -1.58 | 77.1% | 81.1% | 1.35 | 4.48
